The record followed here is ChEMBL document CHEMBL3244227, “Hexofuranosyladenine nucleosides as substrates and inhibitors of calf intestinal adenosine deaminase” (J Med Chem, 1979).

Calls of active or inactive are those of the source. The rule behind the calls is not given here.

The species entered for the first test is Bos taurus. In words: Activity at calf intestinal adenosine deaminase type 1 by spectrophotometric assay.
Conditions: not given
Consider `C[C@H](O)[C@H]1O[C@@H](n2cnc3c(N)ncnc32)[C@H](O)[C@@H]1O`, for which the Km worked out at 21 µM and the maximum rate (Vmax) came to 61 µmol/min/mg.

In the case of `Nc1ncnc2c1ncn2[C@@H]1O[C@H](CO)[C@@H](O)[C@H]1O`, the maximum rate (Vmax) is 220 µmol/min/mg. Consider `C[C@H](O)[C@@H]1O[C@@H](n2cnc3c(N)ncnc32)[C@H](O)[C@@H]1O`, for which the Michaelis constant (Km) turned out to be 670 µM and the Vmax amounted to 0.326 µmol/min/mg. The like results for `C[C@@H](O)[C@@H]1O[C@@H](n2cnc3c(N)ncnc32)[C@H](O)[C@H]1O` were, in that order, 230 µM and 0.105 µmol/min/mg. The like results for `C[C@H](O)[C@@H]1O[C@H](n2cnc3c(N)ncnc32)[C@@H](O)[C@@H]1O` were, in that order, “inactive” and “inactive”. The like results for `Nc1ncnc2c1ncn2[C@@H]1O[C@@H]([C@@H](O)CO)[C@@H](O)[C@H]1O` were, in that order, 280 µM and 0.092 µmol/min/mg.

For `C[C@@H](O)[C@H]1O[C@@H](n2cnc3c(N)ncnc32)[C@H](O)[C@@H]1O`, the Km worked out at 78 µM and the Vmax came to 0.792 µmol/min/mg. The like results for `C[C@H](O)[C@H]1O[C@@H](n2cnc3c(N)ncnc32)[C@H](O)[C@H]1O` were, in that order, 320 µM and 25 µmol/min/mg. On to `C[C@H](O)[C@H]1O[C@H](n2cnc3c(N)ncnc32)[C@@H](O)[C@@H]1O`, for which the Km result is “inactive” and the Vmax entry was “inactive”. `Nc1ncnc2c1ncn2[C@H]1O[C@@H]([C@H](O)CO)[C@@H](O)[C@@H]1O`: the Km result is “inactive” and the Vmax result is “inactive”. Take `C[C@@H](O)[C@@H]1O[C@@H](n2cnc3c(N)ncnc32)[C@H](O)[C@@H]1O`: the Km entry was “inactive” and the Vmax entry is “inactive”. In the case of `C[C@@H](O)[C@@H]1O[C@H](n2cnc3c(N)ncnc32)[C@@H](O)[C@@H]1O`, the Km entry was “inactive” and the Vmax result was “inactive”. In the case of `C[C@@H](O)[C@H]1O[C@H](n2cnc3c(N)ncnc32)[C@@H](O)[C@@H]1O`, the Km entry was “inactive” and the Vmax result was “inactive”. Consider `Nc1ncnc2c1ncn2[C@@H]1O[C@H]([C@@H](O)CO)[C@H](O)[C@H]1O`, for which the Km is 260 µM and the maximum rate (Vmax) was determined as 0.178 µmol/min/mg.

System in a further test: not listed separately
Put plainly: Inhibition of calf intestinal adenosine deaminase type 1 by spectrophotometric assay. On the set-up: species or system Bos taurus.
Conditions: not given
The gist of the method:
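Commercial calf intestinal adenosine deaminase (type I) was assayed with adenosine as substrate plus the analogue, both in 0.05 M phosphate buffer, pH 7.0, at 25 °C. Mode of inhibition and Ki were derived from the kinetics.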
As to `Nc1ncnc2c1ncn2[C@H]1O[C@@H]([C@H](O)CO)[C@@H](O)[C@@H]1O`, the inhibition constant Ki entry was “Not Active”.

Still in this test, the particulars now being: read-out: Ki.
`Nc1ncnc2c1ncn2[C@@H]1O[C@@H]([C@@H](O)CO)[C@@H](O)[C@H]1O`: the inhibitory constant (Ki) is 120 µM. Regarding `Nc1ncnc2c1ncn2[C@H]1O[C@H]([C@H](O)CO)[C@H](O)[C@@H]1O`, the Ki worked out at 240 µM. The same measure, in the same setting: for `Nc1ncnc2c1ncn2[C@@H]1O[C@H]([C@H](O)CO)[C@H](O)[C@@H]1O` the value was 670 µM; for `Nc1ncnc2c1ncn2[C@H]1O[C@H]([C@@H](O)CO)[C@H](O)[C@@H]1O`, 120 µM; for `Nc1ncnc2c1ncn2[C@@H]1O[C@H]([C@@H](O)CO)[C@H](O)[C@H]1O`, 180 µM.
